Ecoli rRNA inh – reduced GFP signal of wild-type E. coli, primary screen, bacterial rRNA inhibitor project, GFP/RFP fluorescence, OD600, single point. actives 1.6% (n = 350,000). E. coli WT GFP vs humanized-ribosome RFP mutants, 24 h; hits give low values; DMSO median 0, no signal -100. AID 720706, 2013. GFP signal change (wild-type ribosome), % (test concentration not listed);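 active = significant combined selectivity score with lowered wild-type GFP, culture density cut under 30%, mutant RFP and density less affected; inactive = any of these conditions unmet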
S100A4 MyoIIA – inhibitors of S100A4-myosin IIA peptide binding, primary screen, biochemical, fluorescence polarization, TAMRA-MyoIIA peptide. inhibition, % at 10.7 µM. Protein S100-A4 (Homo sapiens), P26447. AID 652163, 2013. actives 0.14% (n = 360,000);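 active = mean inhibition of at least 70% across replicates, with every replicate also reaching that level; inconclusive = mean inhibition reaches 70% but some replicates fall short; inactive = mean inhibition below 70%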
Target sequence (P26447 whole entry, looked up): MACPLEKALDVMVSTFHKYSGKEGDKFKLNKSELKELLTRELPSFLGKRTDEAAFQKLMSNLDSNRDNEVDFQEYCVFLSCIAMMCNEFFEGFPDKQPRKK
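incubation = readout 5 min after mixing, signal stable up to 60 min | system = S100A4 monomer protein | buffer or medium = HEPES pH 7.2 with CaCl2, KCl, NaCl, DTT, Triton | benchmarks = neutral control DMSO, positive control TFP | also added = fluorescent myosin IIA peptide, 5 nM | compound dosing = one concentration per compound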
DENV2 CPE – inhibitors of DENV2 cytopathic effect, primary screen, cell-based, plate reader, single concentration; DENV2-infected cells, cytopathic effect rescue; CPE inhibition, % at 9.99 µM; actives 1.7% (n = 350,000); in the data active = CPE inhibition above about 20%, passing the limit was not always enough; inconclusive = no clear call, values can overlap the other calls; tested in BHK-21 cells;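 also: 0% = median of neutral control wells and 100% = median of positive control wells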
Cneo AK release – Cryptococcus neoformans cell lysis inducers, primary screen, AK release luminescence, single concentration | lysis activity, % at 15 µM | actives 0.2% (n = 360,000) | AID 651654, 2012 | C. neoformans lysis, adenylate kinase release luminescence, 4 h; normalised: neutral wells 0, clomiphene wells 100;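 active = mean lysis activity across replicates of at least 80%, whatever share of replicates individually reach that level; inactive = mean lysis activity below 80%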
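Material – log-phase Cryptococcus neoformans yeast cells · Input – 5 × 10^6 yeast cells/mL · Medium – fresh YPD growth medium · Doses – single compound concentration per well · Timing – static 4 h at 37 °C with compound, 1 h detection · Detection – adenylate kinase release luminescence · Read-out – signal increase indicating cell lysis · Control set – Clomiphene as positive lysis control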
PfHsp90 set2 – growth inhibition of PfHsp90-expressing yeast, primary screen, antimalarial PfHsp90 inhibitor project, S. cerevisiae, BacTiter-Glo luminescence, single point, set 2; BacTiter-Glo ATP, 48 h; yeast lacking PDR1 and PDR3 efflux regulators; inhibition, % at 9.4 µM; actives 0.32% (n = 310,000);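 active = every replicate shows inhibition above about 80%, whatever the replicate mean, limit read from the data; inconclusive = mean inhibition reaches the set limit but some replicate falls short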;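 also: 0% = DMSO neutral controls and 100% = 20 µM radicicol positive controls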
AF4-AF9 inh – inhibitors of AF4 peptide binding to AF9, primary screen, biochemical, AlphaScreen, biotin-AF4 peptide, FLAG-AF9, single point; inhibition, % at 10 µM; actives 0.47% (n = 350,000); AID 651704, 2012;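 active = every replicate reaching a set inhibition limit, whatever the replicate mean, cut at about 25% in these data; inconclusive = mean inhibition reaches that limit but some replicates miss it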;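 also: 0% = plate neutral control median and 100% = total signal loss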
Target sequence (P42568 whole entry, looked up): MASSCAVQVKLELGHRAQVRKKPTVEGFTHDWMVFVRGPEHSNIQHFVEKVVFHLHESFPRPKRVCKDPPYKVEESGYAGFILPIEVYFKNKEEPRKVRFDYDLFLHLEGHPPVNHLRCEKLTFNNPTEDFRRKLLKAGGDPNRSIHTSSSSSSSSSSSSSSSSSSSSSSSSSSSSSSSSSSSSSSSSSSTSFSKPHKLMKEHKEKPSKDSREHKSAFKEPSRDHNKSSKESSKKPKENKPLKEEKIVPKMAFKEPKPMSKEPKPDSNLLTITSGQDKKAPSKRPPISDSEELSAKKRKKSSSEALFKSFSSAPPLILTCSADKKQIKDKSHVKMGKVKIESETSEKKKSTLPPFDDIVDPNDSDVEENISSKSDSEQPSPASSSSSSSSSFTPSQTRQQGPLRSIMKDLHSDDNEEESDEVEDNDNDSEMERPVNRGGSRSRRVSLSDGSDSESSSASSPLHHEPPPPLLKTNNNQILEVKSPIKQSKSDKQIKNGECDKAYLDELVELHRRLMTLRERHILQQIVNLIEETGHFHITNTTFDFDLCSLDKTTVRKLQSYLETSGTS
An asterisk follows results filed as active; ? = inconclusive; . = no result shown. Rows were chosen to be rich in hits. Some 3.2% of all compounds tested hit in one or more screens of this group.

SMILES | Ecoli rRNA inh | S100A4 MyoIIA | DENV2 CPE | Cneo AK release | PfHsp90 set2 | AF4-AF9 inh
CN(CCOc1ccc(Cl)cc1)CC(=O)Nc1ccc(OC(F)(F)F)cc1 | -67.0 | -9.1 | 2.1 | 0.7 | 3.7 | 0.9
Cc1noc(C)c1S(=O)(=O)Nc1ccc2c(c1)C(=O)N([C@@H](C)CO)C[C@H](C)[C@H](CN(C)C)OCCCC[C@H](C)O2 | 1.2 | 1.9 | 16.5 | 3.0 | . | -3.4
CO[C@@H]1CN(C)C(=O)c2ccc(NC(=O)c3ccc4c(c3)OCO4)cc2OC[C@@H](C)N(CCC(F)(F)F)C[C@H]1C | -4.0 | -2.7 | 0.9 | -0.4 | . | 4.1
O=C(CCCn1c(=S)[nH]c2ccc(Br)cc2c1=O)NCc1ccccn1 | -2.8 | -3.1 | 0.9 | -3.4 | 15.5 | -0.1
O=C(NCC[C@@H]1CC[C@@H](NS(=O)(=O)c2cccc(F)c2)[C@H](CO)O1)C1CCOCC1 | -3.8 | 3.8 | 1.8 | 3.2 | . | -2.8
O=C(NCc1ccccc1)c1ccc([N+](=O)[O-])cc1 | -5.6 | -5.1 | 0.1 | . | . | -2.8
CO[C@H]1CN(C)C(=O)c2cc(NC(=O)C3CCOCC3)ccc2OC[C@@H](C)NC[C@@H]1C | -0.1 | -44.2 | -8.8 | -5.1 | . | -0.6
COc1c(-c2ccc(O)cc2)oc2cc(O)cc(O)c2c1=O | -20.2* | -3.2 | 7.1 | -1.5 | 3.9 | -0.4
COc1ccc(NC(=O)N(C)C[C@@H]2Oc3ccc(NS(=O)(=O)c4ccccc4)cc3CC(=O)N([C@H](C)CO)C[C@@H]2C)cc1 | 1.8 | 2.7 | 39.0* | . | . | 0.2
C[C@H](CO)N1C[C@H](C)[C@H](CN(C)CC2CCCCC2)Oc2ccc(NC(=O)Nc3ccc4c(c3)OCO4)cc2CC1=O | 1.0 | 6.5 | 33.6* | 54.3 | . | 9.1
O=C(CCCSc1nc2ccccc2s1)NCc1ccc2c(c1)OCO2 | -27.5* | -0.5 | -2.3 | . | 17.3 | -78.8
CC(=O)N(C1=C(Cl)C(=O)c2ccccc2C1=O)C1CCCCC1 | -19.9 | -1.7 | -2.9 | 8.2 | 109.1* | 15.3
Cc1ccc2cc(CN(Cc3cccs3)Cc3nnnn3CC3CCCO3)c(=O)[nH]c2c1 (configuration not stated) | -28.9* | -4.3 | 2.8 | -0.4 | -13.5 | 4.8
Cc1cc(Cl)c2oc(C(=O)N(C)CCCCN3CCOCC3)c(C)c2c1 | -1.3 | 1.5 | 22.2* | 0.8 | 8.3 | 6.1
Cc1ccc(S(=O)(=O)N2C[C@H]3[C@@H](c4ccccc42)[C@H](CO)N3Cc2cccnc2)cc1 | -14.5 | . | -3.8 | -6.4 | . | .
Cc1ccc(OCc2ccc(Br)cc2)c([N+](=O)[O-])n1 | -14.7 | 1.6 | -9.6 | . | . | -0.1
Cc1cccc(Oc2coc3cc(OC(=O)c4cncc(Br)c4)ccc3c2=O)c1 | -17.5* | -2.9 | -3.1 | 0.3 | 8.4 | -6.4
COc1ccc2c3c(n(C)c2c1)[C@@H](CO)N(Cc1nccs1)CC31CCN(C(C)=O)CC1 | -1.0 | . | 1.5 | . | . | 5.6
CCCNC(=O)N[C@H]1CC[C@@H](CCn2cc(-c3cccc(F)c3)nn2)O[C@H]1CO | -4.0 | 9.1 | 56.2* | -3.2 | . | 0.7
CCCC(O)C#Cc1cnc2c(c1)C(=O)N([C@H](C)CO)C[C@H](C)[C@H](CN(C)S(=O)(=O)c1ccc(OC)cc1)O2 (some centres not stated) | -4.5 | -3.3 | 2.6 | -0.7 | . | 1.2
C/C(N)=C(/C#N)C(=O)CSc1ccccc1F | 3.8 | -1.8 | 5.7 | . | 27.1 | -1.6
Cc1ccc(NC(=O)CN(C)CC(=O)Nc2ccccc2Oc2ccccc2)cc1 | -34.8* | -2.6 | 9.5 | . | 21.4 | 2.0
O=C(C[C@H]1C[C@H]2c3cc(NC(=O)NC4CCCCC4)ccc3O[C@H]2[C@H](CO)O1)NCC(F)(F)F | 3.2 | 7.6 | 48.7* | 6.6 | . | -0.3
C[C@@H]1CN([C@H](C)CO)C(=O)c2cc(C#CC3CCCCC3)cnc2O[C@@H]1CN(C)C(=O)Nc1ccccc1 | 0.5 | -1.4 | 1.8 | 2.7 | . | 4.5
O=C(C[C@@H]1CC[C@H]2[C@@H](COC[C@H](O)CN2C(=O)Nc2ccc(Cl)cc2)O1)N1CCCCC1 | -47.1 | 49.5 | -7.3 | -2.4 | . | 1.4
SMILES | Ecoli rRNA inh | S100A4 MyoIIA | DENV2 CPE | Cneo AK release | PfHsp90 set2 | AF4-AF9 inh
OCCCc1cn(CC2CCCCC2)nn1 | 1.2 | -8.5 | 47.8* | 31.6 | 9.5 | .
C[C@@H]1CCCCO[C@H](CN(C)C(=O)c2ccccc2)[C@@H](C)CN([C@@H](C)CO)C(=O)c2cc(NC(=O)Nc3ccccc3)ccc2O1 | -9.5 | 49.9 | -7.4 | -1.9 | . | 0.3
CCCNC(=O)N1[C@H](CO)[C@H]2c3ccccc3N(C)C[C@H]21 | 0.1 | 3.4 | -5.6 | -3.5 | . | -1.3
CC(C)(CNS(C)(=O)=O)SCc1ccc(Cl)cc1 | -31.6* | 8.6 | 2.8 | . | -2.6 | -0.7
Nc1nc(N)nc(-c2ccc(Oc3ccccc3)cc2)n1 | -34.0* | -2.1 | -7.5 | -0.8 | 18.3 | 2.5
Cc1noc(C)c1NC(=O)Nc1ccc2c(c1)C(=O)N([C@H](C)CO)C[C@@H](C)[C@H](CN(C)C(=O)NC1CCCCC1)OCCCC[C@@H](C)O2 | -1.3 | -2.0 | 6.5 | -4.5 | . | 0.6
COc1ccc(CN(C)C[C@H]2OCCCC[C@@H](C)Oc3ccc(NC(=O)Nc4ccc(OC)cc4)cc3C(=O)N([C@H](C)CO)C[C@H]2C)cc1 | 3.4 | 4.1 | 6.4 | -6.8 | . | 2.1
CCCN1C[C@@H](C)[C@H](OC)CN(C)C(=O)c2cc(NC(=O)c3cccc(F)c3)ccc2OC[C@@H]1C | 2.4 | 27.4 | -9.9 | 56.7 | . | -1.8
O=C(Nc1ccccc1)N1CC(=O)N2[C@H](CO)[C@H](c3ccc(C#CC4CCCC4)cc3)[C@H]2C1 | -20.4 | -3.2 | 16.3 | . | . | 2.9
Cc1[nH]c2ccccc2c1/C=N/NC(=O)c1cc(-c2ccccc2)n[nH]1 | -23.2* | -0.6 | ? | 0.1 | -20.6 | 1.8
COc1ccc(Br)cc1[C@H]1[C@H]2C=CC[C@@H](C)[C@@H]2C(=O)N1Cc1ccccc1 | 1.6 | -0.8 | 66.4* | 3.8 | -9.5 | -0.6
Cc1ccc(-c2ccc([C@H]3[C@H](CO)N4CCCCN(S(=O)(=O)c5ccccc5C)C[C@@H]34)cc2)cc1 | -7.6 | -16.2 | -9.1 | 1.6 | . | 2.0

Assay outcomes deposited in PubChem BioAssay by Broad Institute.
